Test results: ChEMBL document CHEMBL1121608, “Modification of the 5' position of purine nucleosides. 2. Synthesis and some cardiovascular properties of adenosine-5'-(N-substituted)carboxamides” (J Med Chem, 1980)

Key:
Canis familiaris [1] = experiment: Total time in minutes elapsed from the initiation of the change until return to the pretest value of blood pressure in coronary sinus of anesthetized dog at intravenous dosage of 0.01 mg/kg; format: functional, Canis lupus familiaris
Canis familiaris [2] = experiment: Total time in minutes elapsed from the initiation of the change until return to the pretest value of blood pressure in coronary sinus of anesthetized dog at intravenous dosage of 0.10 mg/kg; format: functional, Canis lupus familiaris; conditions: dose 0.1 mg/kg
In short: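 Open-chest anesthetized dogs were given the compound intravenously. Duration is the total minutes from the start of the change until return to the pretest value. Blood pressure was recorded as change from control.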

Canis familiaris [3] = experiment: Total time in minutes elapsed from the initiation of the change until return to the pretest value of heart rate in coronary sinus of anesthetized dog at intravenous dosage of 0.01 mg/kg; format: functional, Canis lupus familiaris
Canis familiaris [4] = experiment: Total time in minutes elapsed from the initiation of the change until return to the pretest value of heart rate in coronary sinus of anesthetized dog at intravenous dosage of 0.10 mg/kg; format: functional, Canis lupus familiaris; conditions: dose 0.1 mg/kg
Canis familiaris [5] = experiment: Total time in minutes elapsed from the initiation of the change until return to the pretest value of oxygen partial pressure in coronary sinus of anesthetized dog at intravenous dosage of 0.01 mg/kg; format: functional, Canis lupus familiaris
Canis familiaris [6] = experiment: Total time in minutes elapsed from the initiation of the change until return to the pretest value of oxygen partial pressure in coronary sinus of anesthetized dog at intravenous dosage of 0.10 mg/kg; format: functional, Canis lupus familiaris; conditions: dose 0.1 mg/kg
Canis familiaris [7] = experiment: Tested for percent increase in coronary sinus partial pressure of oxygen (PO2) in open chest anesthetized dog at intravenous dosage of 0.01 mg/kg; format: functional, Canis lupus familiaris
Canis familiaris [8] = experiment: tested for the percent increase in heart rate (HR) in open chest anesthetized dog at intravenous dosage of 0.10 mg/kg; format: functional, Canis lupus familiaris; conditions: dose 0.1 mg/kg
Canis familiaris [9] = experiment: Tested for the percent increase in coronary sinus partial pressure of oxygen (PO2) in open chest anesthetized dog at intravenous dosage of 0.10 mg/kg; format: functional, Canis lupus familiaris; conditions: dose 0.1 mg/kg
[10] = Lethal dose in mice after intraperitoneal administration; format: toxicity, organism-based; conditions: mouse, in vivo, ip
In short: (§1)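 Male and female mice, three per dose group, were given the compound by the stated route in increments of 0.5 log doses. The LD50 was estimated as an approximate value.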

[11] = Lethal dose in mice after peroral administration; format: toxicity, organism-based; conditions: mouse, in vivo, po; in short: as §1
Canis familiaris [12] = experiment: Total time in minutes elapsed from the initiation of the change until return to the pretest value of blood pressure in coronary sinus of anesthetized dog at intravenous dosage of 1 mg/kg; format: functional, Canis lupus familiaris
Canis familiaris [13] = experiment: Total time in minutes elapsed from the initiation of the change until return to the pretest value of blood pressure in coronary sinus of anesthetized dog at intravenous dosage of 5 mg/kg; format: functional, Canis lupus familiaris
Canis familiaris [14] = experiment: Total time in minutes elapsed from the initiation of the change until return to the pretest value of heart rate in coronary sinus of anesthetized dog at intravenous dosage of 1 mg/kg; format: functional, Canis lupus familiaris
Canis familiaris [15] = experiment: Total time in minutes elapsed from the initiation of the change until return to the pretest value of heart rate in coronary sinus of anesthetized dog at intravenous dosage of 5.00 mg/kg; format: functional, Canis lupus familiaris
Canis familiaris [16] = experiment: Total time in minutes elapsed from the initiation of the change until return to the pretest value of oxygen partial pressure in coronary sinus of anesthetized dog at intravenous dosage of 1 mg/kg; format: functional, Canis lupus familiaris
In short: (§2)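 Open-chest anesthetized dogs given compound by intravenous injection. Coronary sinus PO2 was monitored, and duration was the total time in minutes from the onset of the change until return to the pretest value.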

Canis familiaris [17] = experiment: Total time in minutes elapsed from the initiation of the change until return to the pretest value of oxygen partial pressure in coronary sinus of anesthetized dog at intravenous dosage of 5 mg/kg; format: functional, Canis lupus familiaris; in short: as §2
Canis familiaris [18] = experiment: tested for the percent increase in heart rate (HR) in open chest anesthetized dog at intravenous dosage of 1 mg/kg; format: functional, Canis lupus familiaris
Canis familiaris [19] = experiment: Tested for the percent increase in aortic blood pressure (BP) in open chest anesthetized dog at intravenous dosage of 5.00 mg/kg; format: functional, Canis lupus familiaris, Artery
In short: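 Open-chest anesthetized dogs, compound given iv at the stated dose. Aortic blood pressure is reported as the change from the control (pre-dose) value. Other set-up follows the group's earlier cardiovascular protocol.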

Canis familiaris [20] = experiment: tested for the percent increase in aortic blood pressure (BP) in open chest anesthetized dog at intravenous dosage of 1 mg/kg; format: functional, Canis lupus familiaris, Artery
In short: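 Open-chest anesthetized dogs received intravenous doses. Aortic blood pressure was recorded as the change from control.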

Canis familiaris [21] = experiment: Tested for the percent increase in coronary sinus partial pressure of oxygen (PO2) in open chest anesthetized dog at intravenous dosage of 5.00 mg/kg; format: functional, Canis lupus familiaris
Canis familiaris [22] = experiment: tested for percent increase in coronary sinus partial pressure of oxygen (PO2) in open chest anesthetized dog at intravenous dosage of 1 mg/kg; format: functional, Canis lupus familiaris
Canis familiaris [23] = experiment: Total time in minutes elapsed from the initiation of the change until return to the pretest value of blood pressure in coronary sinus of anesthetized dog at intravenous dosage of 0.05 mg/kg; format: functional, Canis lupus familiaris
Canis familiaris [24] = experiment: Total time in minutes elapsed from the initiation of the change until return to the pretest value of heart rate in coronary sinus of anesthetized dog at intravenous dosage of 0.05 mg/kg; format: functional, Canis lupus familiaris
Canis familiaris [25] = experiment: Total time in minutes elapsed from the initiation of the change until return to the pretest value of oxygen partial pressure in coronary sinus of anesthetized dog at intravenous dosage of 0.05 mg/kg; format: functional, Canis lupus familiaris
Canis familiaris [26] = experiment: tested for the percent increase in heart rate (HR) in open chest anesthetized dog at intravenous dosage of 0.05 mg/kg; format: functional, Canis lupus familiaris
Canis familiaris [27] = experiment: tested for percent increase in coronary sinus partial pressure of oxygen (PO2) in open chest anesthetized dog at intravenous dosage of 0.05 mg/kg; format: functional, Canis lupus familiaris

Question: For NC(=O)[C@H]1OC(n2cnc3c(N)ncnc32)[C@H](O)[C@@H]1O (stereo partly specified), which Duration (Canis familiaris [1]) is on record?
Answer: Its Duration is 20 min.

Question: What about the Duration (Canis familiaris [2]) of the same molecule?
Answer: The Duration was 240 min.

Question: What about the Duration (Canis familiaris [3]) of the same molecule?
Answer: The Duration was 25 min.

Question: And the Duration (Canis familiaris [4])?
Answer: Its Duration is 240 min.

Question: And the Duration (Canis familiaris [5])?
Answer: Its Duration is 25 min.

Question: And the Duration (Canis familiaris [6])?
Answer: The Duration was 240 min.

Question: What about the PO2 (Canis familiaris [7]) of the same molecule?
Answer: The PO2 was 79%.

Question: What about the HR (Canis familiaris [8]) of the same molecule?
Answer: Its HR is 72%.

Question: And the PO2 (Canis familiaris [9])?
Answer: The PO2 was 41%.

Question: And the LD50 [10]?
Answer: Its LD50 is 5 mg/kg.

Question: And the LD50 [11]?
Answer: Its LD50 is 50 mg/kg.

Question: Which Duration (Canis familiaris [12]) does the source give for Nc1ncnc2c1ncn2C1O[C@H](C(=O)NC23CC4CC(CC(C4)C2)C3)[C@@H](O)[C@H]1O (stereo partly specified) here?
Answer: Its Duration is 1 min.

Question: And the Duration (Canis familiaris [13])?
Answer: Its Duration is 8 min.

Question: What about the Duration (Canis familiaris [14]) of the same molecule?
Answer: Its Duration is 2 min.

Question: What about the Duration (Canis familiaris [15]) of the same molecule?
Answer: The Duration was 60 min.

Question: And the Duration (Canis familiaris [16])?
Answer: Its Duration is 30 min.

Question: What about the Duration (Canis familiaris [17]) of the same molecule?
Answer: The Duration was 60 min.

Question: What about the HR (Canis familiaris [18]) of the same molecule?
Answer: Its HR is 55%.

Question: And the BP (Canis familiaris [19])?
Answer: Its BP is 5 mmHg.

Question: What about the BP (Canis familiaris [20]) of the same molecule?
Answer: The BP was 22 mmHg.

Question: What about the PO2 (Canis familiaris [21]) of the same molecule?
Answer: Its PO2 is 209%.

Question: What about the PO2 (Canis familiaris [22]) of the same molecule?
Answer: Its PO2 is 56%.

Question: What about the LD50 [10] of the same molecule?
Answer: The LD50 was > 300 mg/kg.

Question: What about the LD50 [11] of the same molecule?
Answer: The LD50 was > 300 mg/kg.

Question: With Nc1ncnc2c1ncn2C1O[C@H](C(=O)NCC2CC2)[C@@H](O)[C@H]1O (stereo partly specified) as the molecule, how does the Duration (Canis familiaris [23]) read?
Answer: Its Duration is 120 min.

Question: What about the Duration (Canis familiaris [24]) of the same molecule?
Answer: Its Duration is 0 min.

Question: And the Duration (Canis familiaris [25])?
Answer: The Duration was 120 min.

Question: What about the HR (Canis familiaris [26]) of the same molecule?
Answer: The HR was 0%.

Question: And the PO2 (Canis familiaris [27])?
Answer: Its PO2 is 47%.

Question: And the LD50 [10]?
Answer: The LD50 was 20 mg/kg.

Question: What about the LD50 [11] of the same molecule?
Answer: Its LD50 is 200 mg/kg.
